# The source made the active and inactive calls. The calls are words filed in the database; no cut-off is given here.
# Experiments:
# [1] = system: FL5.12; test: Cytotoxicity against mouse FL5.12 cells after 48 hrs by DAPI or propidium iodide staining-based flow cytometric analysis; assay type: functional, cell-based; details: FL5.12, 48 h
# Method in brief: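 FL5.12 (murine hematopoietic, IL-3-dependent) cells treated at 25,000/mL; viability read at 48 h by DAPI or propidium iodide dye exclusion on flow cytometry. IC50 fitted, reported with 95% confidence interval.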
# [2] = system: FL5.12; test: Downregulation of CD98 expression in mouse FL5.12 cells at 10 uM after 3 hrs by DAPI staining-based FACS analysis relative to control; assay type: functional
# Method in brief: (§1)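 FL5.12 cells plated at 225-250,000/mL and treated 3 h. 150-200,000 cells stained in triplicate on ice for 30 min with PE-anti-mouse CD98, with PE rat IgG2a κ as isotype control. Read by flow cytometry, gated on viable cells (DAPI exclusion or scatter). Loss given as mean of at least 2 biological replicates.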
# [3] = system: FL5.12; test: Downregulation of CD98 expression in mouse FL5.12 cells at 40 uM after 3 hrs by DAPI staining-based FACS analysis relative to control; assay type: functional; method in brief: as §1
# [4] = system: FL5.12; test: Downregulation of CD98 expression in mouse FL5.12 cells at 2.5 uM after 3 hrs by DAPI staining-based FACS analysis relative to control; assay type: functional; method in brief: as §1
# [5] = system: FL5.12; test: Cytotoxicity against mouse FL5.12 cells assessed as vacuole formation at 2.5 uM after 3 hrs by […]; assay type: functional, cell-based
# Method in brief: (§2)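 FL5.12 cells treated at 200,000/mL for 3 h, then imaged at 100× by brightfield/DIC. At least 5 images per condition, at least 2 biological replicates. Two researchers scored each replicate independently: 0 no vacuoles, + some cells, ++ most cells with at least 1 vacuole, +++ all cells heavily vacuolated.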
# [6] = system: FL5.12; test: Cytotoxicity against mouse FL5.12 cells assessed as vacuole formation at 10 uM after 3 hrs by […]; assay type: functional, cell-based; method in brief: as §2
# [7] = system: FL5.12; test: Cytotoxicity against mouse FL5.12 cells assessed as vacuole formation at 40 uM after 3 hrs by […]; assay type: functional, cell-based; method in brief: as §2
# [8] = target: Histone deacetylase (Homo sapiens) (UniProt Q13547+O15379+Q9UBN7+Q92769+Q9UQL6+Q8WUI4+Q9BY41+Q96DB2+P56524+Q9UKV0+Q969S8); test: Inhibition of HDAC in human HeLa cell extract at 10 to 20 uM after 15 to 30 mins by COLOR DE LYS-based colorimetric method; assay type: protein assay
# Method in brief: (§3)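 Recombinant HDAC1 or HeLa extract incubated with acetylated lysine substrate at 37°C for 15-30 min. Developer then added: 10-15 min at 37°C with absorbance at 405 nm (colorimetric kit), or 15 min at RT with fluorescence at ex 355/em 460 nm, corrected using ± trichostatin A.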
# [9] = target: Histone deacetylase 1 (Homo sapiens) (UniProt Q13547); test: Inhibition of human recombinant HDAC1 at 20 uM after 15 to 30 mins by COLOR DE LYS-based colorimetric method; method in brief: as §3
# Chain of Histone deacetylase 1 (Homo sapiens) (Q13547 whole entry): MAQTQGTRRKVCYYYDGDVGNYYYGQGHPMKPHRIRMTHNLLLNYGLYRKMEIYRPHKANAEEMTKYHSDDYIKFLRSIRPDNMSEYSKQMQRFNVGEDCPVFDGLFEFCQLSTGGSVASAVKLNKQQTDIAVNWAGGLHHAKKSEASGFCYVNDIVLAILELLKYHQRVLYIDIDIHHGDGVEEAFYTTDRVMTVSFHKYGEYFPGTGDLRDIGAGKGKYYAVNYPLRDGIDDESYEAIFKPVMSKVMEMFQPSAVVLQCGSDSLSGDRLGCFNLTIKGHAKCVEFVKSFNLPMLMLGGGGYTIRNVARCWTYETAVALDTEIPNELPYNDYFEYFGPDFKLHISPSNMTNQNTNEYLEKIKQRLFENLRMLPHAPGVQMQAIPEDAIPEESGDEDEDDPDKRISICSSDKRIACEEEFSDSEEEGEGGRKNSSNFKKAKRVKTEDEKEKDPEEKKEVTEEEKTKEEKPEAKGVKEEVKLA
SMILES,IC50 [1],Activity [2],Activity [3],Activity [4],Activity [5],Activity [6],Activity [7],inhibition [8],inhibition [9]
CCCCCCCCc1ccc(C(=O)[C@@H]2CCCN2)cc1.Cl,> 40 µM,-4%,33%,-21%,inactive,inactive,Active,–,–
CCCCCCCCc1ccc([C@H]2CCN[C@@H]2CO)cc1,2.1 µM,66%,–,41%,Active,Active,–,–,–
CCCCCCCCc1ccc(C(=O)[C@H]2C[C@H](CO)CN2)cc1.Cl,19.6 µM,19%,61%,0%,inactive,inactive,Active,–,–
CCCCCCCCc1ccc(CC(O)[C@@H]2C[C@@H](O)CN2)cc1.Cl (stereo not given in full),3 µM,62%,–,19%,Active,Active,–,inactive,–
Cc1nc(/C=C/CCCCCc2ccc([C@H]3CCN[C@@H]3CO)cc2)co1.Cl,10.2 µM,18%,61%,5%,–,inactive,inactive,–,–
CCCCCCCCc1ccc(C(=O)[C@@H]2C[C@@H](O)CN2)cc1.Cl,28.1 µM,9%,48%,2%,inactive,–,Active,–,–
CCCCCCCCc1ccc(CC[C@@H]2CCCN2)cc1.Cl,2.8 µM,63%,–,41%,Active,Active,–,–,–
CCCCCCCCc1ccc(CC(=O)[C@@H]2C[C@@H](OP(=O)(O)O)CN2)cc1.Cl,25 µM,3%,0%,–,–,inactive,inactive,inactive,–
CCCCCCCCc1ccc(C(=O)CC[C@@H]2C[C@@H](O)CN2)cc1.Cl,2.1 µM,52%,–,15%,Active,Active,–,–,–
CCCCCCCCc1ccc(C(=O)[C@@H]2C[C@@H](OP(=O)(O)O)CN2)cc1.Cl,12.9 µM,3%,-8%,–,inactive,inactive,inactive,–,–
CCCCCCCCc1ccc(C(C[C@@H]2CCCN2)OC)cc1.Cl (stereo not given in full),3 µM,58%,–,16%,inactive,Active,–,–,–
CCCCCCCCc1ccc(C(=O)[C@H]2C[C@H](OP(=O)(O)O)CN2)cc1.Cl,12.8 µM,-9%,0%,–,inactive,inactive,inactive,–,–
CCCCCCCCc1ccc(C(=O)C[C@@H]2C[C@@H](O)CN2)cc1.Cl,2.1 µM,46%,–,22%,Active,Active,–,–,–
O=C(CCCCCCC(=O)Nc1ccccc1)NO,–,–,–,–,–,Active,–,–,–
CC(=O)CCCCCCc1ccc([C@H]2CCN[C@@H]2CO)cc1.Cl,15.1 µM,-8%,23%,-15%,–,inactive,inactive,–,–
CCCCCCCCc1ccc(CCC(N)(CO)CO)cc1 [FINGOLIMOD],2.1 µM,63%,–,30%,Active,Active,–,–,–
CCCCCCCCc1ccc(CC(=O)[C@@H]2C[C@@H](O)CN2)cc1.Cl,18.6 µM,23%,59%,13%,inactive,inactive,Active,–,–
CCCCCCCCc1ccc(CC(=O)[C@H]2C[C@H](OP(=O)(O)O)CN2)cc1.Cl,25.3 µM,5%,8%,–,–,inactive,inactive,inactive,–
CCCCCCCCc1ccc(CC(=O)[C@H]2C[C@H](O)CN2)cc1.Cl,17.1 µM,16%,54%,11%,inactive,inactive,Active,–,–
Cc1nc(CCCCCCCc2ccc([C@H]3CCN[C@@H]3CO)cc2)co1.Cl,8.4 µM,33%,61%,5%,–,inactive,inactive,–,–
CCCCCCCCc1ccc(C(=O)C[C@@H]2CCCN2)cc1.Cl,2.5 µM,57%,–,28%,Active,Active,–,–,–
CCCCCCCCc1ccc(CC(O)[C@H]2C[C@H](O)CN2)cc1.Cl (stereo not given in full),1.8 µM,62%,–,9%,inactive,Active,–,inactive,–
CCCCCCCCc1ccc([C@@H]2CC[C@H]3C[C@H](CO)CN32)cc1.Cl,12.2 µM,32%,68%,0%,inactive,inactive,Active,–,–
CCCCCCCCc1ccc(C[C@@H]2C[C@@H](O)CN2)cc1,2.2 µM,63%,–,40%,Active,Active,–,–,–
CCCCCCCCc1ccc(C(=O)[C@H]2C[C@H](O)CN2)cc1.Cl,15.3 µM,51%,41%,12%,inactive,Active,Active,–,–
CCCCCCCCc1ccc(C(=O)C[C@H]2C[C@H](CO)CN2)cc1.Cl,2 µM,60%,–,44%,Active,Active,–,–,inactive
Cl.OC[C@H]1NCC[C@@H]1c1ccc(CCCOCc2ccccc2)cc1,10.9 µM,14%,51%,11%,–,inactive,inactive,–,–
CCCCCCCCc1ccc(C(=O)CC[C@H]2C[C@H](CO)CN2)cc1.Cl,4 µM,46%,–,8%,inactive,Active,–,–,–

# From ChEMBL document CHEMBL4265978, “In search of constrained FTY720 and phytosphingosine analogs as dual acting anticancer agents targeting metabolic and epigenetic pathways” (Eur J Med Chem, 2018)
